Legend:
[1] = target: T1, Peroxisome proliferator-activated receptor gamma (Homo sapiens, UniProt P37231); assay: Agonist activity at human GAL4 fused PPARgamma-Hinge-LBD expressed in HEK293T cells after 18 hrs by luciferase reporter gene assay; assay type: cell-based, HEK-293T
T1 sequence (P37231 whole entry): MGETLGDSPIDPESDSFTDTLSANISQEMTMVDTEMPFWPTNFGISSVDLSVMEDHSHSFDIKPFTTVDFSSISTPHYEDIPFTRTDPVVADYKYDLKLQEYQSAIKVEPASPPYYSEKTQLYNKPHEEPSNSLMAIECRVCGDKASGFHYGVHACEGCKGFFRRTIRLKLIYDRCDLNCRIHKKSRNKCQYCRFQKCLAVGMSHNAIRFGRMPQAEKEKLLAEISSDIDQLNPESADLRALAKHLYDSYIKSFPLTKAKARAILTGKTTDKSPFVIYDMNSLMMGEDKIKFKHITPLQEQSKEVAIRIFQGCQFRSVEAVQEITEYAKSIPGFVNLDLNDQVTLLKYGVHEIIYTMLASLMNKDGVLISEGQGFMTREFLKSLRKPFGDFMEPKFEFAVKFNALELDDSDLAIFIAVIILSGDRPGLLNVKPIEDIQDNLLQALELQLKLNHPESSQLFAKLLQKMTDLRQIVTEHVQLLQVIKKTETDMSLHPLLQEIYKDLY
How it was run: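 HEK293T cells were co-transfected with human GAL4-PPARγ-hinge-LBD and a 5× multimerized UAS-luciferase reporter (4.5 μg each) and grown serum-free for 18 h at 37 °C under 5% CO2. After 18 h, luminescence was read. EC50 came from plotting fold change over DMSO; points were run in triplicate, with two biological replicates.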

[2] = target: T2, Peroxisome proliferator-activated receptor gamma (Homo sapiens) (UniProt P37231); assay: Agonist activity at human GAL4 fused PPARgamma-Hinge-LBD expressed in HEK293T cells after 18 hrs by luciferase reporter gene assay relative to rosiglitazone; assay type: cell-based; conditions: HEK-293T
T2 sequence (whole entry): T1 sequence (P37231 whole entry)
How it was run: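 HEK293T cells carried transfected human GAL4-PPARγ-hinge-LBD and a 5× UAS-luciferase reporter. Maximal transcriptional output was normalized to rosiglitazone, taken as 100% transactivation. Points were run in triplicate, with two biological replicates.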

Rattus norvegicus = assay: Antidiabetic activity in Zucker fa/fa rat assessed as decrease in blood glucose levels at 0.3 mg/kg administered via oral gavage for 14 days by oral glucose tolerance test; assay type: functional; set-up: scale not given: the % may be the effect or the level left

Row | SMILES | EC50 [1] [nM] | Activity [2] [%] | Activity (Rattus norvegicus) [%]
1 | O=S(=O)(Nc1cc(Cl)c(Oc2cnc3ccccc3c2)c(Cl)c1)c1ccc(Br)cc1OC(F)(F)F | 4 | 21 | 
2 | O=S(=O)(Nc1cc(Cl)c(Oc2cnc3ccccc3c2)c(Cl)c1)c1ccc(Br)cc1C(F)(F)F | 94 | 34 | 
3 | Cc1cc(C)c(S(=O)(=O)Nc2cc(Cl)c(Oc3cnc4ccccc4c3)c(Cl)c2)c(C)c1 | 3310 | 14 | 
4 | O=S(=O)(Nc1cc(Cl)c(Oc2cnc3ccccc3c2)c(Cl)c1)c1ccccc1Cl | 5810 | 19 | 
5 | O=S(=O)(Nc1cc(Cl)c(Oc2cnc3ccccc3c2)c(Cl)c1)c1cccs1 |  | 14 | 
6 | COc1cccc(C(=O)Nc2cc(Cl)c(Oc3cnc4ccccc4c3)c(Cl)c2)c1 |  | 2 | 
7 | O=S(=O)(Nc1cc(Cl)c(Oc2cnc3ccccc3c2)c(Cl)c1)c1ccc(Cl)cc1Cl [INT131] |  |  | 30

Continued, in another order:

Row | EC50 [1] [nM] | Activity [2] [%] | SMILES | Activity (Rattus norvegicus) [%]
8 | 169 | 9 | O=S(=O)(Nc1cc(Cl)c(Oc2cnc3ccccc3c2)c(Cl)c1)c1ccc(Br)c(F)c1 | 
9 | 600 | 29 | Cc1cc(S(=O)(=O)Nc2cc(Cl)c(Oc3cnc4ccccc4c3)c(Cl)c2)ccc1Br | 
10 | 151 | 11 | O=S(=O)(Nc1cc(Cl)c(Oc2cnc3ccccc3c2)c(Cl)c1)c1ccc(Br)cc1 | 
11 | 957 | 18 | O=S(=O)(Nc1cc(Cl)c(Oc2cnc3ccccc3c2)c(Cl)c1)c1ccc(Br)c(C(F)(F)F)c1 | 
12 | 2 | 13 | O=S(=O)(Nc1cc(Cl)c(Oc2cnc3ccccc3c2)c(Cl)c1)c1ccc(Br)cc1F | 
13 | 134 | 27 | O=S(=O)(Nc1cc(Cl)c(Oc2cnc3ccccc3c2)c(Cl)c1)c1ccc(Br)cc1Cl | 
14 | 131 | 10 | O=S(=O)(Nc1cc(Cl)c(Oc2cnc3ccccc3c2)c(Cl)c1)c1cc(F)c(Br)cc1F | 
15 | 4290 | 23 | O=S(=O)(Nc1cc(Cl)c(Oc2cnc3ccccc3c2)c(Cl)c1)c1ccc2ccccc2c1 | 
